{"data": "Measured values from different studies", "target": "Serine/threonine-protein kinase N2 (PKN2, Homo sapiens, UniProt Q16513)", "note": "Compare with care: the assays were run in different laboratories."}
{"effect on": "enzyme activity", "mode": "inhibitor", "tested at": "1 µM", "measurement": "inhibition", "result": "0%", "Compound": "CC#CC(=O)N1CCC[C@H]1c1nc(-c2ccc(C(=O)Nc3ccccn3)cc2)c2c(N)nccn12"}
{"effect on": "binding", "method": "competition with immobilised ligand", "tested at": "0.5 µM", "measurement": "remaining binding", "result": "87%", "Compound": "CCCCC(=O)Nc1ccc(-c2ccc3ncn(CCC)c(=O)c3c2)cn1"}
{"effect on": "binding", "tested at": "1 µM", "measurement": "remaining binding", "result": "100%", "Compound": "CN1CCN(C(=O)c2ccc(NC(=O)Nc3ccc(N(C)c4ccnc(Nc5ccc(CS(C)(=O)=O)cc5)n4)cc3)cc2)CC1"}
{"effect on": "enzyme activity", "mode": "inhibitor", "tested at": "1 µM", "measurement": "activity vs control", "result": "116%", "Compound": "CC(C)S(=O)(=O)c1ccc2nccc(Nc3ccc4sc(C5CCCC5)nc4c3)c2c1"}
{"effect on": "enzyme activity", "mode": "inhibitor", "tested at": "0.1 µM", "measurement": "inhibition", "result": "13.8%", "Compound": "Cc1cc(O)c(-c2ccc([C@@H](C)CN(C)C)cc2)c2c1[nH]c(=O)c1sccc12"}
{"effect on": "binding", "tested at": "1 µM", "measurement": "remaining binding", "result": "89%", "Compound": "Cc1ccc(NC(=O)c2ccnc(C(F)(F)F)c2)cc1-c1cc(OCCO)nc(N2CCOCC2)c1"}
{"effect on": "enzyme activity", "mode": "inhibitor", "tested at": "1 µM", "measurement": "inhibition", "result": "24%", "Compound": "C=CC(=O)N1CCC([C@@H]2CCNc3c(C(N)=O)c(-c4ccc(Oc5ccccc5)cc4)nn32)CC1"}
{"effect on": "binding", "tested at": "0.1 µM", "measurement": "remaining binding", "result": "100%", "Compound": "C1=C/COCc2cc(ccc2OCCN2CCCC2)Nc2nccc(n2)-c2cccc(c2)COC/1"}
